IC50 data for 9 molecules are collected here from ChEMBL document CHEMBL1149866, “Cytotoxic diterpenoids from Euphorbia helioscopia” (J Nat Prod, 2008).

pIC50: −log10 of the molar value.

The pIC50 is the IC50 on a negative log10 scale, so that one unit is a factor of ten. Read a high pIC50 as a low IC50.

One test relates to MDA-MB-231. As to the kind of experiment: Cytotoxicity against human MDA-MB-231 cells by MTT method. It counts as functional, cell-based. In a few lines: (§1)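 HeLa (human cervical carcinoma) and MDA-MB-231 (breast tumor) cells; MTT viability read-out run per a previously published protocol; IC50 determined; adriamycin as positive control.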
For a further test, the system named is HeLa. Description: Cytotoxicity against human HeLa cells by MTT method. In kind it is functional, cell-based. In a few lines: as §1
Background: Tetrazolium dyes change colour on reduction, which living cells bring about.

`CC1=C2C=C3CC[C@@H]4C(C)(C)[C@H](O)CC[C@@]4(C)[C@@H]3C[C@H]2OC1=O` [HELIOSCOPINOLIDE A]: the pIC50 in the test with MDA-MB-231 was 5.68; in the test with HeLa, 6.96.

In the case of `CC(=O)O[C@@H]1C[C@@H](OC(C)=O)C(C)(C)[C@H](O)[C@H]2O[C@@]3(C[C@H](C)[C@H](OC(=O)c4ccccc4)[C@@H]3/C=C/1C)[C@@H](OC(C)=O)[C@H]2C`, the pIC50 in the test with MDA-MB-231 and with HeLa was less than 5.00 each time.

With `CC(=O)O[C@@H]1C[C@@H](O)C(C)(C)/C=C/[C@H](C)[C@H](OC(C)=O)[C@@]2(O)C[C@H](C)[C@H](OC(=O)c3ccccc3)[C@@H]2/C=C/1C` [EUPHORNIN B], the negative logarithm of the IC50 (pIC50) in the test with MDA-MB-231 and with HeLa was less than 5.00 each time.

Take `CC(=O)O[C@@H]1C[C@@H](OC(C)=O)C(C)(C)/C=C/[C@H](C)[C@H](OC(C)=O)[C@@]2(O)C[C@H](C)[C@H](OC(=O)c3ccccc3)[C@@H]2/C=C/1CO`: the pIC50 in the test on MDA-MB-231 and in the test with HeLa was less than 5.00 throughout.

`CC(=O)O[C@@H]1[C@H](C)/C=C/C(C)(C)C(=O)C[C@@H](OC(=O)c2ccccc2)/C(CO)=C/[C@H]2[C@@H](OC(=O)c3ccccc3)[C@H](C)C[C@]12OC(C)=O`: the negative logarithm of the IC50 (pIC50) with MDA-MB-231 and in the test on HeLa was less than 5.00 each time.

Turning to `CC(=O)O[C@@H]1C[C@@H](OC(C)=O)C(C)(C)/C=C/[C@H](C)[C@H](OC(C)=O)[C@@]2(O)C[C@H](C)[C@H](OC(=O)c3ccccc3)[C@@H]2/C=C/1C` [EUPHORNIN], the pIC50 with MDA-MB-231 was 4.87; in the test with HeLa it was 5.51.

In the case of `CC(=O)O[C@H]1[C@@H](C)/C=C/C(C)(C)[C@H](O)C[C@@H](O)/C(C)=C/[C@H]2[C@@H](OC(=O)c3ccccc3)[C@@H](C)C[C@@]21O`, the negative-log IC50 (pIC50) with MDA-MB-231 and in the test with HeLa was less than 5.00 throughout.

As to `CC(=O)O[C@@H]1[C@H]2O[C@@]3(C[C@H](C)[C@H](OC(=O)c4ccccc4)[C@@H]3/C=C(\C)[C@H](OC(C)=O)C[C@@H](OC(C)=O)C1(C)C)[C@@H](OC(C)=O)[C@H]2C`, the pIC50 in the test with MDA-MB-231 and with HeLa was less than 5.00 in each case.

With `CC(=O)O[C@@H]1[C@H](C)/C=C/C(C)(C)C(=O)C[C@@H](OC(=O)c2ccccc2)/C(C)=C/[C@H]2[C@@H](OC(=O)c3ccccc3)[C@H](C)C[C@]12OC(C)=O` [EUPHOSCOPIN C], the pIC50 with MDA-MB-231 and in the test on HeLa was less than 5.00 each time.
